Data from PMC6995037 (Biochemistry, 2015).
Entries after “also recorded” stand apart in the source; their conditions may differ. Like-named read-outs stand apart in the source and are kept apart here. Each block holds one molecule with its values, some of them ahead of it. No end group written: not given here.

B1: ASCIZ: transcription factor ASCIZ with 17 motifs (protein, UniProt O43313 1-823, looked up)
ATM interactor: MAASEAAAAAGSAALAAGARAVPAATTGAAAAASGPWVPPGPRLRGSRPRPAGATQQPAVPAPPAGELIQPSVSELSRAVRTNILCTVRGCGKILPNSPALNMHLVKSHRLQDGIVNPTIRKDLKTGPKFYCCPIEGCPRGPERPFSQFSLVKQHFMKMHAEKKHKCSKCSNSYGTEWDLKRHAEDCGKTFRCTCGCPYASRTALQSHIYRTGHEIPAEHRDPPSKKRKMENCAQNQKLSNKTIESLNNQPIPRPDTQELEASEIKLEPSFEDSCGSNTDKQTLTTPPRYPQKLLLPKPKVALVKLPVMQFSVMPVFVPTADSSAQPVVLGVDQGSATGAVHLMPLSVGTLILGLDSEACSLKESLPLFKIANPIAGEPISTGVQVNFGKSPSNPLQELGNTCQKNSISSINVQTDLSYASQNFIPSAQWATADSSVSSCSQTDLSFDSQVSLPISVHTQTFLPSSKVTSSIAAQTDAFMDTCFQSGGVSRETQTSGIESPTDDHVQMDQAGMCGDIFESVHSSYNVATGNIISNSLVAETVTHSLLPQNEPKTLNQDIEKSAPIINFSAQNSMLPSQNMTDNQTQTIDLLSDLENILSSNLPAQTLDHRSLLSDTNPGPDTQLPSGPAQNPGIDFDIEEFFSASNIQTQTEESELSTMTTEPVLESLDIETQTDFLLADTSAQSYGCRGNSNFLGLEMFDTQTQTDLNFFLDSSPHLPLGSILKHSSFSVSTDSSDTETQTEGVSTAKNIPALESKVQLNSTETQTMSSGFETLGSLFFTSNETQTAMDDFLLADLAWNTMESQFSSVETQTSAEPHTVSNF
B2: LC8 (natural protein)
chain: MSDRKAVIKNADMSEEMQQDAVDCATQALEKYNIEKDIAAYIKKEFDKKYNPTWHCIVGRNFGSYVTHETRHFIYFYLGQVAILLFKSG
B3: Chica_(410–478) (domain or fragment, human, UniProt Q9H4H8 410-478, looked up)
chain: QTSITTACAGTQTAVITRIASSQTTIWSRSTTTQTDMDENILFPRGTQSTEGSPVSKMSVSRSSSLKSS

Columns and labels:
LC8 [1] = target: T1, LC8 (Drosophila melanogaster, UniProt Q24117); conditions: read-out: binding affinity; Pak1; cited from earlier work
LC8 [2] = target: T1, LC8; assay: Isothermal titration calorimetry of LC8 binding to Chica motif peptides; conditions: for relative affinity, in words: comparison between Chica motif peptides; for fold weaker affinity than QT1p: relative to QT1p (Kd 0.4 μM)
Method in brief: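 Synthetic peptides of Chica motifs, with added non-native N-terminal residues for solubility and A280 quantitation, at 280–300 μM final in 50 mM sodium phosphate, 50 mM NaCl, 0.5 mM sodium azide, pH 7.5. Titrated into 30–35 μM LC8 in the cell at 25 °C. Peak areas were fitted to a single-site model for N, Kd, ΔH and ΔS. Values are the average of three independent experiments.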

LC8 [3] = target: T1, LC8; conditions: of 17 motifs; cited from earlier work
LC8 [4] = target: B2; assay: ITC
Chica_(410–478) = target: B3; assay: ITC
LC8 [5] = target: B2; assay: ITC; remark: listed apart in the source

Molecule: Pak1: LC8 recognition motif of Pak1 (TPTRDVATSP)
Kd (LC8 [1]): 42.7 µM

Molecule: SYSVSEVGTQTSI [QT2p]
relative affinity, in words (LC8 [2]; ITC, listed as QT2): bind LC8 with a similar affinity
fold weaker affinity than QT1p (LC8 [2]): over 10 fold

Molecule: SYTTACAGTQTAV [QT3p]
binding to LC8, in words (LC8 [2]; ITC, 25 °C, pH 7.5): too weak to be measured accurately by ITC; also recorded: immeasurably weak

relative affinity, in words (LC8 [2]; ITC): bind LC8 with a similar affinity
Molecule: SYWSRSTTTQTDM [QT4p]
fold weaker affinity than QT1p (LC8 [2]): over 10 fold

Molecule: B1
number of motifs that bind LC8 (LC8 [3]): 11

Kd (LC8 [4]): 5.2 ± 0.1 µM
dH (LC8 [4]): -8.2 ± 0.1 kcal/mol
stoichiometry N (LC8 [4]): 1
Molecule: SYWSRSTTTQTDM [QT4p]

Molecule: B2
dH (Chica_(410–478)): -7.6 ± 0.2 kcal/mol
stoichiometry N (Chica_(410–478)): 3

dH (LC8 [4]): -6.8 ± 0.2 kcal/mol
stoichiometry N (LC8 [4]): 1
Molecule: SYRKAIDAATQTEE [QT1p]

Kd (LC8 [4]): 6.3 ± 0.4 µM
dH (LC8 [4]): -8.5 ± 1.1 kcal/mol
stoichiometry N (LC8 [4]): 1
Molecule: SYSVSEVGTQTSI [QT2p]

Molecule: B3
Kd (LC8 [5]): 0.4 ± 0.1 µM
